Shown are actives, neighbours in structure and some others; about 2.7% of the full set was active somewhere.
DTT redox prof: compounds producing H2O2 with reducing agent – biochemical, NIH compound library profiling, artefact control for MLSCN library redox annotation, primary screen | DTT-dependent redox cycling H2O2, phenol red/HRP absorbance; 100% = 100 µM peroxide control, 0% = buffer | activation, % at 10 µM | hit rate 0.03% among 200,000 | AID 878;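 active = activation of at least 50% relative to the plate's high and low controls in the primary single-dose screen; inactive = activation below 50%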;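 note: compound incubated with DTT at 0.8 mM final as the reducing agent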
ABCG2 block: human ABCG2 inhibition, ABCB1 as counter-screen | Q9UNQ0 | IgMXP3 cells, JC-1 efflux, flow cytometry | inhibition, % at 6.6 µM | hit rate 0.1% among 190,000 | AID 1325;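 active = inhibition above 80%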
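Times: 10 min at 25 °C | Test system: Two drug-resistant human cell lines, ABCG2 and ABCB1 | Quantity: 3 million cells/mL final, two lines in 1:1 ratio | Signal: Flow cytometry, 530 nm JC-1 signal | Dosing: Compound at 6.6 µM | Controls: Nicardipine and DMSO wells | Reagent: JC-1 as fluorescent efflux pump substrate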
FLuc inh counter: Photinus pyralis luciferase inhibition counter-screen; P08659; ATPLite firefly luciferase biochemical luminescence, 10 min; inhibition, % at 10 µM; hit rate 1.5% among 200,000; AID 1006;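 active = inhibition above about 50% when tested at 10 µM, limit read from the data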
ABCB1 inh: inhibitors of human ABCB1 transporter, ABCG2 counter-screen | P08183 | CCRF-Adr cells, JC-1 efflux, flow cytometry | inhibition, % at 6.6 µM | hit rate 0.067% among 190,000 | AID 1326; in the data active = inhibition above about 40%;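 note: higher value means more JC-1 retained so stronger ABCB1 efflux block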
Target sequence (P08183 whole entry, looked up): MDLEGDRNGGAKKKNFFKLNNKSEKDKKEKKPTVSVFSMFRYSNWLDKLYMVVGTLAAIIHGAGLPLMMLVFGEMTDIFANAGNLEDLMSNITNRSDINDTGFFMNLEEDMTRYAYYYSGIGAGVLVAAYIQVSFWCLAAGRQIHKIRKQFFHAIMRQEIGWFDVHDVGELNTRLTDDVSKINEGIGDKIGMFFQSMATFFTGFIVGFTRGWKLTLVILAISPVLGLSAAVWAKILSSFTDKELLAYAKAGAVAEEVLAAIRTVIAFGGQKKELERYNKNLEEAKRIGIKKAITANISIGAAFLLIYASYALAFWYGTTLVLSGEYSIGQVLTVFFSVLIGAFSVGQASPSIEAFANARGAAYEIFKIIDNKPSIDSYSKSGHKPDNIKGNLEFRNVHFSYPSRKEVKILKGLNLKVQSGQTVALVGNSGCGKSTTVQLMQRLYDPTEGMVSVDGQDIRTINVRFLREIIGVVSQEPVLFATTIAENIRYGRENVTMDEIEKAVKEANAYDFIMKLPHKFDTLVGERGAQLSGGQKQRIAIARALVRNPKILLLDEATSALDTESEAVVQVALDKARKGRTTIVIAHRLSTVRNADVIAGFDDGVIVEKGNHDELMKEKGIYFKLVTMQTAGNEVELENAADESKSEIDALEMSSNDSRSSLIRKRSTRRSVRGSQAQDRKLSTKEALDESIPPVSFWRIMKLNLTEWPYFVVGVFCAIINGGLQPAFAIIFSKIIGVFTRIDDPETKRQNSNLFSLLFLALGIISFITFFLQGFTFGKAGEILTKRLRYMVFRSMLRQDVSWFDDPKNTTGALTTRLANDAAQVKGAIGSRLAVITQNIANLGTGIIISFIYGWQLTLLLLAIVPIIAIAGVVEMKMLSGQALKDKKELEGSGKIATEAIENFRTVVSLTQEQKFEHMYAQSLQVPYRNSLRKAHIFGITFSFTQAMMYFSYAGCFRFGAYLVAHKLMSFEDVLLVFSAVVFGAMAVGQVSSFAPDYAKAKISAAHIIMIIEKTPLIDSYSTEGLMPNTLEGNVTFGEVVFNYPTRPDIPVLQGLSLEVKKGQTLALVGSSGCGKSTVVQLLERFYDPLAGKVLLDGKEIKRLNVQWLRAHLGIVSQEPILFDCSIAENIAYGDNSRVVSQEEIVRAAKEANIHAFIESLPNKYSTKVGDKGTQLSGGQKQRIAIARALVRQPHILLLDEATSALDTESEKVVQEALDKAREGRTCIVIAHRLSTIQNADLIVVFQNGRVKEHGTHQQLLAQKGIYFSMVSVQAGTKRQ
Measles CPE: protection of cells from measles virus. AID 841. protection (pct of control), % at 4 µM. Measles virus-infected cells, CPE protection, absorbance. hit rate 1.5% among 140,000; in the data active = protection mostly above about 24%, no sharp cut-off; inactive = mostly below about 26%
FLuc act counter: affects firefly luciferase, flagging false hits in luciferase stimulation screens | 200,000 tested, under 10 active | P08659 | ATPlite luciferase biochemical, luminescence, 10 min; 0 = ATP-free wells, 1 = DMSO control | activation factor at 10 µM;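 active = luciferase activation factor, scaled between plate controls, of at least 2 with compound at 10 µM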
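Assay system: Luciferase/luciferin detection reagent, cell-free biochemical luciferase assay / Also added: ATP substrate / Schedule: 10 min at ambient temperature / Measured by: luminescence measurement of luciferase light output / Benchmarks: low control with PBS replacing ATP, high control enzyme plus ATP without compound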
Hits are given with their value; 0 = inactive; - = no result given; + = active, no number.

SMILES	DTT redox prof	ABCG2 block	FLuc inh counter	ABCB1 inh	Measles CPE	FLuc act counter
COc1ccc(C(=O)NC(=O)Nc2cc(C)ccn2)cc1	0	0	92.3	0	0	0
COc1ccc(C(=O)NNC2=CC(=O)CC(C)(C)C2)cc1	0	0	0	0	0	0
Cc1ccc(NC(=O)C2C(c3ccccc3)C=CC(c3ccccc3)C2C(=O)O)cc1 (configuration not stated)	0	0	0	0	27	0
Cc1ccc(C(=O)Nc2nc3ccccc3n3nnnc23)cc1	0	0	0	0	21	0
CCc1ccc(/C=C/C(=O)C2C(=O)c3ccccc3C2=O)cc1	0	0	96.3	0	0	0
Cc1ccc(NC(=O)c2csc(-c3ccccc3)c2C)cc1	0	0	85	0	0	0
CCS(=O)(=O)c1ccc(C(=O)NC2CC2)c(Cl)c1Cl	0	0	0	0	-	0
Cc1cc(C(=O)Nc2ccc3c(c2)OCO3)cs1	0	0	65.1	0	0	0
Cc1ccc(Nc2nc(-c3cccs3)cs2)nc1	0	0	84.8	0	-	0
Cc1cc([N+](=O)[O-])ccc1NC(=O)Cc1ccc(F)cc1	0	0	0	0	53	0
Cc1ccc2nc(NC(=O)c3ccc(N4C(=O)CCC4=O)cc3)sc2c1	0	0	0	0	-	0
CCNC(=O)C(Sc1ccccc1)c1ccccc1 (configuration not stated)	0	0	0	0	29.6	0
CCCCNc1c(N)n(CCC)c(=O)[nH]c1=O	0	0	0	0	-	0
Cc1cc(C)nc(NS(=O)(=O)c2ccc(NC(=O)CN3C(=O)C4CC=CCC4C3=O)cc2)n1 (configuration not stated)	0	0	0	0	-	0
COc1cccc(C(=O)Nc2ccc(NC(C)=O)cc2)c1	0	0	0	0	0	0
Cc1cc(C(=O)CSc2n[nH]c(N)n2)c(C)n1-c1ccccc1	0	0	59	0	26	0
O=C(NCc1ccccn1)c1ccc(-c2ccccc2)cc1	0	0	0	0	-	0
Cc1cc(O)ccc1Nc1nc(-c2cccs2)cs1	0	0	78.4	0	-	0
CCNC(=S)N/N=C/c1cn(Cc2ccc(F)cc2)c2ccccc12	0	0	0	0	29	0
O=C(NC(=S)Nn1cnc2c(cnn2-c2ccccc2)c1=O)c1ccccc1	0	0	0	0	-	0
COCCn1c(-c2ccccc2)cnc1SCC(=O)Nc1cccc2ccccc12	0	0	0	0	0	0
Cc1cc(C(=O)CSc2nnc3ccccn23)c(C)n1-c1ccccc1	0	0	75	0	0	0
O=C(CCCOc1ccccc1)Nc1ccc(S(=O)(=O)Nc2ccccn2)cc1	0	0	0	0	-	0
O=C(COC(=O)C1c2ccccc2Oc2ccccc21)NC1CCS(=O)(=O)C1 (configuration not stated)	0	0	0	0	+	0
CO/N=C/CC(=O)c1cnc(-c2ccccc2)s1	0	0	0	0	-	0
SMILES	DTT redox prof	ABCG2 block	FLuc inh counter	ABCB1 inh	Measles CPE	FLuc act counter
COC(=O)C1=C(O)/C(=C\c2cc(C)n(-c3ccccc3F)c2C)N=C1C	0	0	64	0	-	0
Cc1ccc(NC(=O)c2cc(C)n(-c3cccc(C)c3)c2C)cc1	0	0	74	0	0	0
O=C(CCc1ccccc1)Nc1ccc(NC(=O)c2ccco2)cc1	0	0	0	0	0	0
O=C(CC(c1ccccc1)c1ccco1)Nc1nccs1 (configuration not stated)	0	0	0	0	25.2	0
COc1cc(OC)cc(C(=O)Nc2nc3ccc(S(C)(=O)=O)cc3s2)c1	0	0	0	0	-	0
COc1cccc(-c2nc(CS(=O)CC(=O)NCCCOC(C)C)c(C)o2)c1 (configuration not stated)	0	0	0	0	0	0
Cc1c(C(=O)Nc2cccc([N+](=O)[O-])c2)csc1-c1ccccc1	0	0	0	0	0	0
CCn1c(/N=C/c2ccccc2NS(=O)(=O)c2ccc(C)cc2)nc2ccccc21	0	0	0	0	66	0
COc1ccc(C(=O)NCCNc2ccccc2[N+](=O)[O-])cc1	0	0	62	0	-	0
Cc1ccc(C(=O)NNC(=O)c2cc(OCC(F)(F)F)ccc2OCC(F)(F)F)cc1	0	0	0	0	0	0
O=C(CSc1ccccn1)Nc1ccc(Cl)cn1	0	0	0	0	-	0
Cc1ccc(C(=O)Nc2nc3ccc(S(C)(=O)=O)cc3s2)s1	0	0	65	0	0	0
CCOC(=O)N1CCC(NC(=O)CN2C(=O)CSc3ncccc32)CC1	0	0	0	0	29.7	0
CCOc1ccc(C(=O)NCC(C)CN(C)C)cc1OCC (configuration not stated)	0	0	0	0	30.6	0
CCNC(=O)COC(=O)c1csc2c1CCCC2	0	0	0	0	0	0
COc1cccc(/C=N/NC(=O)c2ccc(COc3ccc(Cl)cc3Cl)o2)c1	0	0	0	0	52	0
CC(C)(C)OC(=O)N/N=C\c1cccnc1	0	0	78	0	-	0
Oc1c(N=Nc2ccccn2)ccc2ccccc12	0	0	90.7	0	0	0
Cc1ccnc(NC(=O)c2ccc3c(c2)C(=O)N(CC2CCCO2)C3=O)c1 (configuration not stated)	0	0	56.2	0	-	0
CCCN(CCC)CCCNC(=O)c1nn(-c2cccc(OC)c2)c(=O)c2ccccc12	0	0	0	0	-	0
CCOC(=O)/C=C/C(=O)N1CCc2ccccc21	0	0	0	0	25	0
CCc1cc(C(=O)OC)c(NC(=O)CC2NCCNC2=O)s1 (configuration not stated)	0	0	0	0	0	0
COc1ccc(-n2c(SCC(=O)Nc3nccs3)nc3c(c2=O)SC(C)C3)cc1 (configuration not stated)	0	0	0	0	0	0
CCC(=O)Nc1ccc(NC(=O)c2ccccc2)nc1	0	0	62	0	-	0
Clc1ccccc1Cc1noc(CN2CCN(Cc3ccccn3)CC2)n1	0	0	0	0	-	0
SMILES	DTT redox prof	ABCG2 block	FLuc inh counter	ABCB1 inh	Measles CPE	FLuc act counter
COc1cccc(C(=O)Nc2cnc(NC(=O)c3ccco3)cc2C)c1	0	0	0	0	0	0
CCCc1sc(N/N=C/c2ccccn2)nc1-c1ccc(F)cc1	0	0	0	0	0	0
CCN(CC)CC(=O)Nc1c(C)cc(C)cc1C	0	-	-	-	0	-
CCOC(=O)c1ccc(N2Cc3cc(C)c(C)cc3C2)cc1O	-	-	0	-	-	0
Cc1ccc(C(C(=O)NC(C)(C)C)N(Cc2ccccc2)C(=O)c2snc(C(N)=O)c2N)o1 (configuration not stated)	0	0	0	0	-	0
CCOC(=O)c1sc2nc(C)c([N+](=O)[O-])c(COC)c2c1N	0	0	0	0	-	0
COC(=O)c1ccc(OC(=O)c2ccccn2)cc1	0	0	0	0	0	0
CCCN1CNC(=S)N(c2cc(C)ccc2C)C1	0	0	0	0	34	0

Bioassay records: PubChem, several laboratories
